# Results of several laboratories.
# Target: Dual specificity mitogen-activated protein kinase kinase 1 (MAP2K1, Homo sapiens, UniProt Q02750)
observed,action,technique,tested at,quantity,result,Compound
cell-free assay,,,0.5 µM,remaining signal,97.1%,N#CCCc1ccc2c(c1)-c1[nH]c3ccc([N+](=O)[O-])cc3c1CC(=O)N2
enzyme activity,inhibitor,FRET,10 µM,inhibition,13%,CN(C)C1CCN(CC#Cc2nn(C3CCCC3)c3nc(NCc4ccccc4)ncc23)C1 (centres unmarked)
cell-free assay,,,0.5 µM,remaining signal,111%,Cc1ccc(NC(=O)c2ccc(CN3CCN(C)CC3)cc2)cc1Nc1nc(-c2cccnc2)cs1
enzyme activity,inhibitor,radiometric,2 µM,inhibition,16.9%,Cn1cnc(Br)c1C1=CN(c2ncnc3[nH]cnc23)CCS1
cell-free assay,,competition with immobilised ligand,1 µM,remaining binding,98%,O=C(Nc1ccc(Oc2ccc(F)cc2)cc1)N1CCc2ncccc2[C@H]1c1ccc(F)cc1
enzyme activity,inhibitor,,0.4 µM,inhibition,12%,CNCc1ccc(-c2cc(-c3nc(-c4ccc(S(=O)(=O)C(C)C)cc4)cnc3N)on2)cc1
cell-free assay,,competition with immobilised ligand,1 µM,remaining binding,92%,Cc1nccc(COC(=O)N2C[C@@H]3[C@@H](CNC(=O)c4ccc5[nH]nnc5c4)[C@@H]3C2)n1
enzyme activity,inhibitor,,10 µM,inhibition,1%,Cc1ccc(Nc2nccc(N(C)c3ccc4c(C)n(C)nc4c3)n2)cc1S(N)(=O)=O
cell-free assay,,competition with immobilised ligand,1 µM,remaining binding,74%,C[C@@H]1CN(c2cc(-c3nn(C)c4ccc(OC5(C)CC5)cc34)ncn2)C[C@H](C)O1
cell-free assay,,,10 µM,remaining signal,34%,Cc1ccc(NC(=O)c2ccc(C)c(C(F)(F)F)c2)cc1C#Cc1nn(C2CCC(O)CC2)c2ncnc(N)c12 (centres unmarked)
enzyme activity,inhibitor,,10 µM,remaining activity,96%,Nc1nc(Nc2ccccc2)sc1C(=O)c1c(F)cccc1F
enzyme activity,inhibitor,,1 µM,activity vs control,112%,CC(C)c1ccc(NC(=O)c2cccs2)c(-c2nc3ccccc3[nH]c2=O)c1
enzyme activity,inhibitor,,1 µM,remaining activity,44%,CCN(CC)CCNC(=O)c1c(C)[nH]c(/C=C2\C(=O)Nc3ccc(F)cc32)c1C
enzyme activity,inhibitor,,1 µM,inhibition,13%,CN1CC(Oc2cnc(C#N)cc2-c2ccn3nc(NC(=O)C4CC4)cc3c2)C1
enzyme activity,inhibitor,,10 µM,inhibition,-2%,O=C(CSc1nc2nccnc2c(=O)n1CCc1ccccc1)Nc1nccs1
cell-free assay,,competition with immobilised ligand,1 µM,remaining binding,79%,CSc1cccnc1N1CCN(Cc2nc3ccccc3[nH]2)CC1
enzyme activity,inhibitor,,10 µM,remaining activity,95.5%,Cc1sc(C(=O)NC2COC2)cc1-n1cc(NC(=O)Nc2c(F)cccc2Cl)cn1
enzyme activity,inhibitor,,10 µM,remaining activity,94%,CC(C)(C)C(=O)c1sc(NC2CCCCC2)nc1N
cell-free assay,,competition with immobilised ligand,1 µM,remaining binding,100%,Cc1cc(-n2nc(Cc3cc(F)cc(C(F)(F)F)c3)nc2C)ccc1C(N)=O
cell-free assay,,,0.5 µM,remaining signal,93.9%,Nc1nc(Nc2ccc(S(N)(=O)=O)cc2)nn1C(=O)c1c(F)cccc1F
enzyme activity,inhibitor,,1 µM,activity vs control,93%,COc1cc(/C=C/C(=O)CC(=O)/C=C/c2ccc(O)c(OC)c2)ccc1O
enzyme activity,inhibitor,,0.3 µM,inhibition,0%,CNC(=O)c1cc(Oc2ccc(NC(=O)Nc3ccc(Cl)c(C(F)(F)F)c3)cc2)ccn1
cell-free assay,,competition with immobilised ligand,1 µM,remaining binding,66%,CCCOc1ccc([C@H]2[C@H](C(=O)O)[C@@H](c3ccc4c(c3)OCO4)CN2CC(=O)Nc2c(CC)cccc2CC)cc1
enzyme activity,inhibitor,,1 µM,remaining activity,59%,Cc1[nH]c(/C=C2\C(=O)Nc3ccc(F)cc32)c(C)c1C(=O)N[C@H]1CCN(C(=O)N(C)C)C1
enzyme activity,inhibitor,radiometric,5 µM,activity vs control,73%,FC(F)(F)Oc1cccc(-c2cnc3ccc(-c4ccncc4)nn23)c1
cell-free assay,,competition with immobilised ligand,1 µM,remaining binding,81%,O=C(O)[C@@H]1[C@@H](Cn2nnc3ccccc3c2=O)CC[C@H]1C(=O)c1ccc(OCCC2CCOCC2)cc1
cell-free assay,inhibitor,,20 µM,remaining signal,9.3%,Nc1ncnc2occ(-c3ccc(NC(=O)Nc4cc(C(F)(F)F)ccc4F)cc3)c12
enzyme activity,inhibitor,,1 µM,inhibition,1%,COc1cc2ncnc(Nc3ccc(Oc4ccccc4)c(C)c3C)c2cc1OC
enzyme activity,inhibitor,FRET,1 µM,inhibition,16%,CCOc1cc(-c2nncn2C)ccc1Nc1ncc2cc(C)nc(NCC(C)(C)C)c2n1
enzyme activity,inhibitor,,1 µM,inhibition,77.1%,CN(c1ncccc1CNc1nc(Nc2ccc3c(c2)CC(=O)N3)ncc1C(F)(F)F)S(C)(=O)=O
cell-free assay,,competition with immobilised ligand,1 µM,remaining binding,100%,CC(C)(O)c1cncc(-c2nc3ccc(F)cc3n2C2CC2)c1
enzyme activity,inhibitor,,10 µM,remaining activity,116%,Cn1c(=O)n(-c2ccc(C(C)(C)C#N)cc2)c2c3cc(-c4cnc5ccccc5c4)ccc3ncc21
enzyme activity,inhibitor,radiometric,1 µM,remaining activity,94%,CC(C)(C)c1nc(-c2cccc(NS(=O)(=O)c3c(F)cccc3F)c2F)c(-c2ccnc(N)n2)s1
enzyme activity,inhibitor,,0.3 µM,inhibition,36%,CCN(CC)CCNC(=O)c1c(C)[nH]c(/C=C2\C(=O)Nc3ccc(F)cc32)c1C
enzyme activity,inhibitor,,1 µM,inhibition,< 10%,CCCS(=O)(=O)Nc1ccc(F)c(C(=O)c2c[nH]c3ncc(-c4ccc(Cl)cc4)cc23)c1F
